Assay results: the array DNA melting data of Ke et al. (doi:10.1101/2024.01.08.574731)

How the values were obtained:
[1] = melting temperature; fluorescence melt of hairpins on a sequencing array, two-state fit, raised by 9.35 °C to match UV melts; settings: sodium 0.088 M
Outline: (§1)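 Library hairpins on a sequenced MiSeq flow cell carried annealed Cy3 and quencher oligos, and their Cy3 fluorescence was imaged in 50 mM Na-HEPES pH 8.0 with 25 mM NaCl, in 2.5 °C steps up to 60 °C. Signals were normalised to Cy3 before quenching and to control constructs. Melting temperature and folding enthalpy were obtained from bootstrapped two-state fits, combined by inverse-variance weighting across four replicates, and the fitted temperatures were then raised by 9.35 °C to match UV melts.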

[2] = folding enthalpy; higher = less favourable; fluorescence melt of hairpins on a sequencing array, two-state fit; settings: sodium 0.088 M
Outline: as §1

| Sequence | Tm [1] | folding enthalpy [2] |
| --- | --- | --- |
| GGTAAACCGAAAGGTACC (((..(((....)))))) | 40.1 °C | -20.2 kcal/mol |
| GGTAAACGAAAGTTCACC (((.(((....))).))) | 40.4 °C | -28.6 kcal/mol |
| GGTAAACGAAAGTTGACC (((.(((....))).))) | 49.4 °C | -36.3 kcal/mol |
| GGTAACACGAAAGTGACC (((..(((....)))))) | 37.1 °C | -17.1 kcal/mol |
| GGTAACGAAAGTTAGACC ((((((....)))..))) | 33.6 °C | -13 kcal/mol |
| GGTAACGAAAGTTCGACC ((((((....)))..))) | 28 °C | -16 kcal/mol |
| GGTAACGAAAGTTGCACC ((((((....)))..))) | 35.1 °C | -14.1 kcal/mol |
| GGTAAGACGAAAGTCACC (((..(((....)))))) | 39.3 °C | -16.2 kcal/mol |
| GGTAAGCGAAAGCTAACC (((.(((....))).))) | 50.1 °C | -33.4 kcal/mol |
| GGTAAGCGAAAGCTCACC (((.(((....))).))) | 46.9 °C | -25.5 kcal/mol |
| GGTAAGGAAACTTACC ((((((....)))))) | 50.3 °C | -32.2 kcal/mol |
| GGTAAGGGAAACCTTACC (((((((....))))))) | 57.5 °C | -46.1 kcal/mol |
| GGTAAGGGAAACCTTGCC ((.((((....)))).)) | 48.3 °C | -29.6 kcal/mol |
| GGTAATCCGAAAGGAACC (((..(((....)))))) | 26 °C | -19.7 kcal/mol |
| GGTAATGAAAATTACC ((((((....)))))) | 48.4 °C | -32.4 kcal/mol |
| GGTAATGCGAAAGCAACC (((..(((....)))))) | 31.6 °C | -11.2 kcal/mol |
| GGTACACCGAAAGGTACC (((..(((....)))))) | 41.1 °C | -20.5 kcal/mol |
| GGTACACGAAAGTGACC (((.(((....)))))) | 46.4 °C | -18.4 kcal/mol |
| GGTACAGGAAACTGTATC (.(((((....))))).) | 43.4 °C | -28.6 kcal/mol |
| GGTACCGAAAGGTGCACC ((((((....)))..))) | 40.3 °C | -13.9 kcal/mol |
| GGTACCGAAAGGTGTACC ((((((....)))..))) | 46.6 °C | -22.5 kcal/mol |
| GGTACCGAAAGGTTGACC ((((((....)))..))) | 36 °C | -16.9 kcal/mol |
| GGTACGGCGAAAGCCACC (((..(((....)))))) | 38.1 °C | -10.6 kcal/mol |

| Sequence | Tm [1] | folding enthalpy [2] |
| --- | --- | --- |
| GGTACTCGAAAGAGACC (((.(((....)))))) | 43.1 °C | -23.6 kcal/mol |
| GGTACTGGAAACAATACC ((((.((....)).)))) | 26.7 °C | -12 kcal/mol |
| GGTACTGGAAACAGTGCC ((.((((....)))).)) | 54.9 °C | -41.8 kcal/mol |
| GGTAGCCGAAAGGCCACC (((.(((....))).))) | 52.2 °C | -19.5 kcal/mol |
| GGTAGCGAAAGCTTTACC ((((((....)))..))) | 34.4 °C | -15.7 kcal/mol |
| GGTAGGTCGAAAGACACC (((..(((....)))))) | 35.3 °C | -16.5 kcal/mol |
| GGTAGTCGAAAGACGACC (((.(((....))).))) | 54.2 °C | -44.9 kcal/mol |
| GGTAGTGGAAACACTATC (.(((((....))))).) | 43.5 °C | -23.4 kcal/mol |
| GGTAGTGGAAACGCTACC (((((.(....).))))) | 51.7 °C | -34.9 kcal/mol |
| GGTATACGAAAGTACACC (((.(((....))).))) | 40 °C | -28.7 kcal/mol |
| GGTATAGCGAAAGCTACC (((..(((....)))))) | 39.6 °C | -15.4 kcal/mol |
| GGTATAGGAAACTGTACC ((((.((....)).)))) | 43 °C | -31.3 kcal/mol |
| GGTATCGAAAGATATACC ((((((....)))..))) | 34 °C | -19.7 kcal/mol |
| GGTATCGAAAGATTAACC ((((((....)))..))) | 30.3 °C | -17 kcal/mol |
| GGTATCGAAAGATTTACC ((((((....)))..))) | 28.5 °C | -27.8 kcal/mol |
| GGTATCGGAAACGGTATC (.((.((....)).)).) | 30.9 °C | -26.1 kcal/mol |
| GGTATGGCGAAAGCCACC (((..(((....)))))) | 38.9 °C | -8.56 kcal/mol |
| GGTATGGGAAACCATGCC ((.((((....)))).)) | 51.3 °C | -37.4 kcal/mol |
| GGTATGGGAAACTATGCC ((.((.(....).)).)) | 30.9 °C | -23.7 kcal/mol |
| GGTATTCGAAAGAAAACC (((.(((....))).))) | 39.3 °C | -32.8 kcal/mol |
| GGTATTCGAAAGAAACC (((.(((....)))))) | 31.7 °C | -16.9 kcal/mol |
| GGTATTGCGAAAGCAACC (((..(((....)))))) | 29.4 °C | -10 kcal/mol |
| GGTATTGGAAACAACACC (((.(((....))).))) | 32.2 °C | -31.9 kcal/mol |

| Sequence | Tm [1] | folding enthalpy [2] |
| --- | --- | --- |
| GGTCAAACGAAAGTTACC (((..(((....)))))) | 30.3 °C | -15.1 kcal/mol |
| GGTCAACGAAAGTTTACC (((.(((....))).))) | 42.8 °C | -28.8 kcal/mol |
| GGTCAAGGAAACTTGATC (.(((((....))))).) | 42.1 °C | -34.1 kcal/mol |
| GGTCAAGGAAACTTGGTC (..((((....))))..) | 29.7 °C | -13.9 kcal/mol |
| GGTCACCGAAAGGTACC (((.(((....)))))) | 47.1 °C | -19.7 kcal/mol |
| GGTCACGAAAGTGAAACC ((((((....)))..))) | 41.4 °C | -17.9 kcal/mol |
| GGTCACGAAAGTGAACC ((((((....))).))) | 55.6 °C | -27.2 kcal/mol |
| GGTCACGAAAGTGACACC ((((((....)))..))) | 52 °C | -7.64 kcal/mol |
| GGTCACGAAAGTGCAACC ((((((....)))..))) | 38.6 °C | -15.9 kcal/mol |
| GGTCACGAAAGTGCCACC ((((((....)))..))) | 44.4 °C | -12.9 kcal/mol |
| GGTCACGGAAACGCGACC ((((.((....)).)))) | 54.4 °C | -50.2 kcal/mol |
| GGTCACGGAAACGTGATC (.(((((....))))).) | 53 °C | -30.4 kcal/mol |
| GGTCACTCGAAAGAGACC (((..(((....)))))) | 40.8 °C | -24.1 kcal/mol |
| GGTCAGCGAAAGCTAACC (((.(((....))).))) | 46.7 °C | -25.6 kcal/mol |
| GGTCAGGGAAACCTAACC (((.(((....))).))) | 33.6 °C | -24.6 kcal/mol |
| GGTCCACGAAAGTGAACC (((.(((....))).))) | 51.3 °C | -34.8 kcal/mol |
| GGTCCAGGAAACTAGACC ((((.((....)).)))) | 35.7 °C | -29.7 kcal/mol |
| GGTCCCCGAAAGGGAACC (((.(((....))).))) | 53 °C | -37 kcal/mol |
| GGTCCCGAAAGGGAGACC ((((((....)))..))) | 51.4 °C | -17 kcal/mol |
| GGTCCCGAAAGGGGTACC ((((((....)))..))) | 44.9 °C | -17.2 kcal/mol |
| GGTCCCGAAAGGGTCACC ((((((....)))..))) | 39.4 °C | -12.2 kcal/mol |
| GGTCCCGGAAACGGGGTC (..((((....))))..) | 42.8 °C | -14.4 kcal/mol |
| GGTCCGCGAAAGCGAACC (((.(((....))).))) | 57.5 °C | -28.1 kcal/mol |

| Sequence | Tm [1] | folding enthalpy [2] |
| --- | --- | --- |
| GGTCCGGGAAACCGGGCC ((.((((....)))).)) | 68 °C | -32.5 kcal/mol |
| GGTCCGGGAAACCGGGTC (..((((....))))..) | 47.6 °C | -12.7 kcal/mol |
| GGTCCTGGAAACGGGATC (.(((.(....).))).) | 38.4 °C | -28.5 kcal/mol |
| GGTCGAGCGAAAGCTACC (((..(((....)))))) | 33.3 °C | -11.9 kcal/mol |
| GGTCGATCGAAAGATACC (((..(((....)))))) | 26.2 °C | -6.77 kcal/mol |
| GGTCGCCGAAAGGCTACC (((.(((....))).))) | 54.4 °C | -21.2 kcal/mol |
| GGTCGCGAAAGCGATACC ((((((....)))..))) | 47.7 °C | -11.3 kcal/mol |
| GGTCGCGAAAGCGCAACC ((((((....)))..))) | 42.4 °C | -13.1 kcal/mol |
| GGTCGCGAAAGCGTACC ((((((....))).))) | 62 °C | -21.2 kcal/mol |
| GGTCGCGGAAACGCGGTC (..((((....))))..) | 47.4 °C | -13.2 kcal/mol |
| GGTCGGGGAAACCCAACC (((.(((....))).))) | 44.9 °C | -27 kcal/mol |
| GGTCGGGGAAACCCGGTC (..((((....))))..) | 45.5 °C | -14.8 kcal/mol |
| GGTCTAGGAAACCAGACC (((((.(....).))))) | 45 °C | -35.1 kcal/mol |
| GGTCTAGGAAACTAGACC (((((((....))))))) | 60.5 °C | -47.7 kcal/mol |
| GGTCTCGAAAGAGAAACC ((((((....)))..))) | 34.7 °C | -21.5 kcal/mol |
| GGTCTCGAAAGAGCAACC ((((((....)))..))) | 34.5 °C | -14.2 kcal/mol |
| GGTCTCGAAAGAGCCACC ((((((....)))..))) | 43.3 °C | -14.8 kcal/mol |
| GGTCTCGAAAGAGGAACC ((((((....)))..))) | 35.1 °C | -16.9 kcal/mol |
| GGTCTCGGAAACGAGATC (.(((((....))))).) | 52.1 °C | -38.2 kcal/mol |
| GGTCTGGCGAAAGCCACC (((..(((....)))))) | 27.1 °C | -7.45 kcal/mol |
| GGTCTTGGAAACAAGGTC (..((((....))))..) | 30.4 °C | -12 kcal/mol |
| GGTGAACGAAAGTTAACC (((.(((....))).))) | 49.2 °C | -34.1 kcal/mol |
